In brackets after ≈: the same amount, converted by molar mass.
Key:
Staphylococcus aureus [1] = assay: Bactericidal activity against methicillin-resistant Staphylococcus aureus 2 planktonic cells after 24 hrs by calgary biofilm device method; format: organism-based
Summary of the method: (§1)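 Biofilms grown 24 h at 37 °C on Calgary device pegs from mid-log culture diluted 1,000-fold in TSB + 0.5% glucose; washed pegs challenged 24 h at 37 °C with 2-fold serial dilutions. Challenge medium subcultured into fresh TSBG overnight; MBC = concentration without visible turbidity; at least three independent experiments.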

Staphylococcus aureus [2] = assay: Induction of biofilm eradication of methicillin-resistant Staphylococcus aureus 2 after 24 hrs by calgary biofilm device method; format: functional
Summary of the method: (§2)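 Calgary device: biofilms established 24 h at 37 °C from mid-log culture diluted 1,000-fold in TSBG (0.5% glucose), washed, exposed 24 h to 2-fold serial dilutions, then peg lid moved to fresh TSBG for 24 h recovery. MBEC = lowest concentration giving no turbidity; at least three independent experiments.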

[3] = tested on: Staphylococcus epidermidis; assay: Bactericidal activity against methicillin-resistant Staphylococcus epidermidis ATCC 35984 planktonic cells after 24 hrs by calgary biofilm device method; format: organism-based; summary of the method: as §1
[4] = tested on: Staphylococcus epidermidis; assay: Induction of biofilm eradication of methicillin-resistant Staphylococcus epidermidis ATCC 35984 after 24 hrs by calgary biofilm device method; format: functional; summary of the method: as §2
[5] = tested on: Mycobacterium tuberculosis; assay: Antibacterial activity against Mycobacterium tuberculosis H37Ra ATCC 25177 after 7 days; format: functional; conditions: H37Ra ATCC 25177, 168 h
Summary of the method: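 M. tuberculosis H37Ra grown two weeks in Middlebrook 7H9, diluted to OD600 0.01; two-fold serial dilutions 0.024–50 µM (streptomycin positive control, 0.16–340 µM); final DMSO 0.5%. Incubated 7 days at 37 °C; MIC = lowest concentration with no growth, OD600 recorded; three independent experiments.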

Staphylococcus aureus [6] = assay: Antibacterial activity against methicillin-resistant Staphylococcus aureus BAA-1707 after 16 to 18 hrs by broth microdilution method; format: functional
Summary of the method: (§3)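 CLSI broth microdilution in Lysogeny Broth, eleven two-fold dilutions spanning 0.10–100 µM; ~10^5 cells per well from log-phase culture; DMSO vehicle (top 1% v/v). MIC = lowest concentration preventing growth after 16–18 h at 37 °C, supported by OD600; three independent experiments.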

Enterococcus faecium [7] = assay: Antibacterial activity against vancomycin-resistant Enterococcus faecium ATCC 700221 after 16 to 18 hrs by broth microdilution method; format: functional; summary of the method: as §3
Staphylococcus aureus [8] = assay: Bactericidal activity against methicillin-resistant Staphylococcus aureus BAA-1707 planktonic cells after 24 hrs by calgary biofilm device method; format: organism-based; summary of the method: as §1
Staphylococcus aureus [9] = assay: Induction of biofilm eradication of methicillin-resistant Staphylococcus aureus BAA-1707 after 24 hrs by calgary biofilm device method; format: functional; summary of the method: as §2
Enterococcus faecium [10] = assay: Bactericidal activity against vancomycin-resistant Enterococcus faecium ATCC 700221 planktonic cells after 24 hrs by calgary biofilm device method; format: organism-based; summary of the method: as §1
Enterococcus faecium [11] = assay: Induction of biofilm eradication of vancomycin-resistant Enterococcus faecium ATCC 700221 after 24 hrs by calgary biofilm device method; format: functional; summary of the method: as §2
[12] = Hemolytic activity in human RBC at 200 uM after 1 hr relative to control; format: ADME, cell-based, Erythrocyte; conditions: red blood cells (erythrocytes), read-out: Activity
Summary of the method: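 Human RBCs drawn fresh into EDTA were washed three times in Tris-buffered saline (0.01 M Tris, 0.155 M NaCl, pH 7.2). 2% hRBC suspension was added to compound from DMSO stock, final 200 µM, for 1 h at 37 °C, then centrifuged and supernatant OD405 read. Scaled between DMSO (0%) and Triton X (100%). Three independent experiments.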

[13] = tested on: Staphylococcus epidermidis; assay: Antibacterial activity against methicillin-resistant Staphylococcus epidermidis ATCC 35984 after 16 to 18 hrs by broth microdilution method; format: functional
HeLa = assay: Cytotoxicity against human HeLa cells after 24 hrs by LDH release assy; format: cell-based
Summary of the method: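 HeLa cells in DMEM with 10% FBS at 37 °C, 5% CO2, dosed at 70-80% confluence with compound diluted in medium at 25, 50 and 100 µM for 24 h. Supernatant mixed with LDH reaction mixture, 30 min at room temperature, stopped, A490 read. Triton X-100 (2% v/v) as maximal-release control, medium only as no-death control, DMSO as vehicle. Three independent experiments.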

[14] = Half life in human serum by LC-MS analysis; format: ADME, cell-free
Summary of the method: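 Human serum pre-warmed to 37 °C, spiked with prodrug from 10 mM DMSO stock plus internal standard, vortexed, then held 1 to 60 min. At each time point, acetonitrile with 0.5% formic acid was added to precipitate proteins. Released active HP was quantified as its ratio to internal standard against standard curves.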

Row | SMILES | MIC (Staphylococcus aureus [6]) [µM] | MIC (Enterococcus faecium [7]) [µM] | hemolysis at 1 h, 200 µM [12] [%] | MIC [13] [µM] | IC50 (HeLa) [µM] | other results
1 | N#CC(C#N)=NNc1cccc(Cl)c1 [CARBONYL CYANIDE M-CHLOROPHENYLHYDRAZONE] |  |  |  |  |  | MBC (Staphylococcus aureus [1]): 31.3 µM (≈ 6.4 µg/mL); MBEC (Staphylococcus aureus [2]): 1000 µM; MBC [3]: 31.3 µM (≈ 6.4 µg/mL); MBEC [4]: 93.8 µM
2 | CN[C@@H]1[C@H](O[C@H]2[C@H](O[C@H]3[C@H](O)[C@@H](O)[C@H](N=C(N)N)[C@@H](O)[C@@H]3N=C(N)N)O[C@@H](C)[C@]2(O)C=O)O[C@@H](CO)[C@H](O)[C@H]1O [STREPTOMYCIN] |  |  |  |  |  | MIC [5]: 1.32 µM (≈ 0.768 µg/mL)
3 | CCCc1cn(Cc2ccc3nc4c(OC(C)=O)c(Br)cc(Br)c4nc3c2)nn1 | 100 (≈ 51.9 µg/mL) | > 100 |  |  |  | 
4 | C[C@H]1c2cccc(O)c2C(=O)C2=C(O)[C@]3(O)C(=O)C(C(N)=O)=C(O)[C@@H](N(C)C)[C@@H]3[C@@H](O)[C@@H]21.O [DOXYCYCLINE] |  |  |  |  |  | MBC (Staphylococcus aureus [1]): 2 µM; MBEC (Staphylococcus aureus [2]): 46.9 µM
5 | c1ccc(CN(CCN(Cc2ccccn2)Cc2ccccn2)Cc2ccccn2)nc1 | 50 (≈ 21.2 µg/mL) |  | ≤ 1 |  |  | MBC (Staphylococcus aureus [8]): 250 µM (≈ 106 µg/mL); MBEC (Staphylococcus aureus [9]): >2000 µM; MBC (Enterococcus faecium [10]): 188 µM (≈ 79.8 µg/mL); MBEC (Enterococcus faecium [11]): >2000 µM
6 | COCCOCCOCCOCCOC(=O)Oc1c(Br)cc(Br)c2nc3cc(Cl)ccc3nc12 |  | 0.1 (≈ 0.0623 µg/mL) | 1.1 | 0.038 (≈ 0.0237 µg/mL) | > 100 | MBC (Staphylococcus aureus [8]): 6.25 µM (≈ 3.89 µg/mL); MBC [3]: 9.38 µM (≈ 5.84 µg/mL); MBEC [4]: 18.8 µM; half-life [14]: < 1 min
7 | NC(=O)c1cnccn1 [PYRAZINAMIDE] |  |  |  |  |  | MBC (Staphylococcus aureus [1]): > 2000 µM; MBEC (Staphylococcus aureus [2]): >2000 µM
8 | Cc1cc2nc3c(O)c(Br)cc(Br)c3nc2c(C)c1C | 0.59 (≈ 0.234 µg/mL) |  | 1.3 | 0.1 (≈ 0.0396 µg/mL) | > 100 | MBC (Staphylococcus aureus [8]): 150 µM (≈ 59.4 µg/mL); MBEC (Staphylococcus aureus [9]): 75 µM; MBC [3]: 25 µM (≈ 9.9 µg/mL); MBEC [4]: 25 µM
9 | O=C(OCCOCCOCCOCCO)OCOc1c(Br)cc(Br)c2nc3ccccc3nc12 | > 100 | > 100 | 2.7 | > 100 | > 100 | half-life [14]: 7.3 min
10 | CCCCCCCCCC(=O)N[C@@H](Cc1c[nH]c2ccccc12)C(=O)N[C@H](CC(N)=O)C(=O)N[C@@H](CC(=O)O)C(=O)N[C@@H]1C(=O)NCC(=O)N[C@@H](CCCN)C(=O)N[C@@H](CC(=O)O)C(=O)N[C@H](C)C(=O)N[C@@H](CC(=O)O)C(=O)NCC(=O)N[C@H](CO)C(=O)N[C@@H]([C@H](C)CC(=O)O)C(=O)N[C@@H](CC(=O)c2ccccc2N)C(=O)O[C@@H]1C [DAPTOMYCIN] |  |  |  |  |  | MBC (Staphylococcus aureus [8]): 125 µM (≈ 203 µg/mL); MBC (Staphylococcus aureus [1]): 62.5 µM (≈ 101 µg/mL)
11 | OC[C@H]1O[C@@H](Oc2c(Br)cc(Br)c3nc4ccccc4nc23)[C@H](O)[C@@H](O)[C@@H]1O | > 100 | > 100 | ≤ 1 | > 100 |  | half-life [14]: > 260 min
12 | COCCOCCOCC(=O)Oc1c(Br)cc(Br)c2nc3ccccc3nc12 |  | 3.13 (≈ 1.61 µg/mL) | 1.2 |  | > 100 | MBC (Staphylococcus aureus [8]): 18.8 µM (≈ 9.67 µg/mL); MBEC (Staphylococcus aureus [9]): 75 µM; MBC [3]: 9.38 µM (≈ 4.82 µg/mL); MBEC [4]: 37.5 µM; MBC (Enterococcus faecium [10]): 6.25 µM (≈ 3.21 µg/mL); half-life [14]: < 1 min
13 | CCCCCCCCCC(=O)N[C@@H](Cc1c[nH]c2ccccc12)C(=O)N[C@@H](CC(N)=O)C(=O)N[C@@H](CC(=O)O)C(=O)N[C@@H]1C(=O)NCC(=O)N[C@@H](CCCN)C(=O)N[C@@H](CC(=O)O)C(=O)N[C@H](C)C(=O)N[C@@H](CC(=O)O)C(=O)NCC(=O)N[C@H](CO)C(=O)N[C@@H]([C@H](C)CC(=O)O)C(=O)N[C@@H](CC(=O)c2ccccc2N)C(=O)O[C@@H]1C [DAPTOMYCIN] | 3.13 (≈ 5.07 µg/mL) |  |  |  |  | MBEC (Staphylococcus aureus [9]): >2000 µM; MBEC (Staphylococcus aureus [2]): >2000 µM
14 | Cc1ccc2nc3c(O)c(Br)cc(Br)c3nc2c1 |  | 2.35 (≈ 0.865 µg/mL) | ≤ 1 | 0.3 (≈ 0.11 µg/mL) | > 100 | MIC [5]: 6.25 µM (≈ 2.3 µg/mL); MBC (Enterococcus faecium [10]): 12.5 µM (≈ 4.6 µg/mL); MBEC (Enterococcus faecium [11]): 3.13 µM
15 | COCCOCCOCCOC(=O)OCOc1c(Br)cc(Br)c2nc3ccccc3nc12 | > 100 | > 100 | 1.4 | > 100 |  | half-life [14]: 15.8 min
16 | CCc1ccc2nc3c(O)ccc(Br)c3nc2c1 |  | 12.5 (≈ 3.79 µg/mL) |  | 9.38 (≈ 2.84 µg/mL) | > 100 | MIC [5]: 25 µM (≈ 7.58 µg/mL)
17 | Oc1ccc(Br)c2nc3cc(Cl)ccc3nc12 |  | 25 (≈ 7.74 µg/mL) |  | 18.8 (≈ 5.82 µg/mL) | > 100 | MIC [5]: 6.25 µM (≈ 1.93 µg/mL)
18 | O=C(O)CN(CCN(CC(=O)O)CC(=O)O)CC(=O)O [EDETIC ACID] | 25 (≈ 7.31 µg/mL) |  |  |  |  | MBC (Staphylococcus aureus [8]): > 2000 µM; MBEC (Staphylococcus aureus [9]): >2000 µM; MBC (Staphylococcus aureus [1]): 2000 µM (≈ 584 µg/mL); MBEC (Staphylococcus aureus [2]): >2000 µM; MBC [3]: 1000 µM (≈ 292 µg/mL); MBEC [4]: >2000 µM
19 | CCCc1ccc2nc3c(O)c(Br)cc(Br)c3nc2c1 | 0.1 (≈ 0.0396 µg/mL) | 3.13 (≈ 1.24 µg/mL) | 2.1 | 0.15 (≈ 0.0594 µg/mL) | > 50 | MBEC (Staphylococcus aureus [9]): 75 µM; MBC [3]: 25 µM (≈ 9.9 µg/mL); MBC (Enterococcus faecium [10]): 25 µM (≈ 9.9 µg/mL)
20 | CCOC(=O)c1ccc2nc3c(O)c(Br)cc(Br)c3nc2c1 |  | 2.35 (≈ 1 µg/mL) |  |  |  | 
21 | CC(=O)N[C@@H](CS)C(=O)O [ACETYLCYSTEINE] |  |  |  |  |  | MBC (Staphylococcus aureus [1]): > 2000 µM; MBEC (Staphylococcus aureus [2]): >2000 µM; MBC [3]: > 2000 µM; MBEC [4]: >2000 µM; MBC (Enterococcus faecium [10]): > 2000 µM; MBEC (Enterococcus faecium [11]): >2000 µM
22 | CCOc1ccc2nc3c(O)c(Br)cc(Br)c3nc2c1 | > 100 | > 100 |  | 18.8 (≈ 7.48 µg/mL) |  | 
23 | O=C(OCCSSCCOC(=O)c1ccccc1)OCOc1c(Br)cc(Br)c2nc3ccccc3nc12 | > 100 | > 100 | 1.3 | > 100 | > 100 | 
24 | Cc1cc(C)c2nc3c(Br)ccc(O)c3nc2c1 | 4.69 (≈ 1.42 µg/mL) | 9.38 (≈ 2.84 µg/mL) |  |  | > 100 | MIC [5]: 50 µM (≈ 15.2 µg/mL)
